The source of these data is ChEMBL document CHEMBL1135629, “The effect of exchanging various substituents at the 2-position of 2-methoxyestradiol on cytotoxicity in human cancer cell cultures and inhibition of tubulin polymerization” (J Med Chem, 2002).

The species named for test [1] is Homo sapiens. As to the kind of experiment: Cytotoxicity against the cancer cell lines renal SN12C. Type of test: functional. An outline of the steps: (§1)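 Human tumor cell line panel (about 55 lines) exposed to compound across 10^-4 to 10^-8 M. GI50 is the concentration giving 50% growth inhibition; values outside the range are set to the range limits.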
Test [2] is filed under the species Homo sapiens. Briefly: Cytotoxicity against the cancer cell lines prostate DU-145. Type of test: functional. In outline:
as §1

Test [3] is filed under the species Homo sapiens. As to the kind of experiment: Cytotoxicity against the cancer cell lines ovarian OVCAR-3. Type of test: functional. In outline:
as §1

For test [4], the species on record is Homo sapiens. As to the kind of experiment: Cytotoxicity against the cancer cell lines CNS SF-539. Type of test: functional. An outline of the steps:
as §1

The species named for test [5] is Homo sapiens. Briefly: Cytotoxicity against the cancer cell lines colon HCT116. Type of test: functional. In outline: as §1
The species named for test [6] is Homo sapiens. As to the kind of experiment: Cytotoxicity against the cancer cell lines breast MDA-MB-435. Type of test: functional. An outline of the steps:
as §1

Test [7] has as its target Tubulin (Bos taurus, UniProt Q6B856+Q862L2+Q862F3). As to the kind of experiment: Inhibition of tubulin polymerization measured at 12 uM tubulin concentration. Type of test: protein assay. In outline:
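Bovine brain tubulin, electrophoretically homogeneous, at 1.2 mg/mL (12 μM), preincubated at 26 °C with varying compound concentrations (up to 40 μM), then chilled on ice before GTP was added. Polymerization at 26 °C followed by turbidity at 350 nm, with extent read at 20 min. IC50 determined graphically from at least two independent assays.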

For test [8], the species on record is Homo sapiens. Briefly: Cytotoxicity against the cancer cell lines melanoma UACC-62. Type of test: functional. In outline:
as §1

Test [9] is filed under the species Homo sapiens. Briefly: Cytotoxicity against the cancer cell lines lung HOP-62. Type of test: functional. In outline:
as §1

In general, GI50 refers to the concentration at which growth is held to half of that of the control. High values mean less potent growth inhibition, low ones more potent growth inhibition. A word on the IC50: it is the midpoint of a concentration-inhibition curve. Read a high IC50 as weaker potency. Consider `CC#Cc1cc2c(cc1O)CC[C@@H]1[C@@H]2CC[C@]2(C)[C@@H](O)CC[C@@H]12`, for which the concentration for 50% growth inhibition (GI50) in test [1] was found to be 6.9 µM; in [2], 3.6 µM; in test [3], 0.34 µM; in test [4] it was 0.95 µM; in [5], 0.48 µM; in [6], 0.13 µM. Moreover, the concentration for 50% growth inhibition (GI50) turned out to be 0.5 µM in [8] and 1.7 µM in test [9]. The half-inhibitory concentration (IC50) in test [7] was 4.9 µM.

In the case of `C[C@]12CC[C@@H]3c4cc(C#N)c(O)cc4CC[C@H]3[C@@H]1CC[C@@H]2O`, the GI50 in [1] was 48 µM; in [2], 34 µM; in test [3], greater than 100 µM; in test [4] it was greater than 100 µM; in test [5], greater than 100 µM; in test [6] it was greater than 100 µM. The values for the GI50 in test [8] and in [9] were 6.1 µM and 56 µM, respectively. In [7], this molecule had an IC50 greater than 40 µM.

Regarding `C[C@]12CC[C@@H]3c4cc(OCCO)c(O)cc4CC[C@H]3[C@@H]1CC[C@@H]2O`, the GI50 amounted to 19 µM in test [1]; 16 µM in [2]; 8.7 µM in [3]; 11 µM in test [4]; 15 µM in [5]; 16 µM in [6]. Further, the GI50 in [8] is 13 µM; in test [9] it was 18 µM. This molecule displayed an IC50 in test [7] of 9.6 µM.

For `C[C@]12CC[C@@H]3c4cc(C#Cc5ccccc5)c(O)cc4CC[C@H]3[C@@H]1CC[C@@H]2O`, the GI50 came out at 11 µM in test [1]; 16 µM in test [2]; 14 µM in [3]; 16 µM in [4]; 14 µM in test [5]; 16 µM in test [6]. The GI50 in test [8] came to 12 µM; in test [9], 14 µM. The molecule also returned a 50% inhibitory concentration (IC50) in test [7] greater than 40 µM.

In the case of `CN(C)CC/N=C/c1cc2c(cc1O)CC[C@@H]1[C@@H]2CC[C@]2(C)[C@@H](O)CC[C@@H]12`, the GI50 in test [1] turned out to be 22 µM; in test [2], 22 µM; in test [3], 21 µM; in test [4], 22 µM; in test [5], 15 µM; in test [6], 19 µM. Further, the results for the 50% growth inhibitory concentration (GI50) in test [8] and in [9] were 17 µM and 19 µM, respectively. The molecule also showed an IC50 in test [7] greater than 40 µM.

`C#Cc1cc2c(cc1O)CC[C@@H]1[C@@H]2CC[C@]2(C)[C@@H](O)CC[C@@H]12`: the concentration for 50% growth inhibition (GI50) in test [1] is 6.4 µM; in test [2], 10 µM; in test [3], 3.8 µM; in test [4], 2.3 µM; in [5], 3.9 µM; in [6], 2.2 µM. Besides, the concentration for 50% growth inhibition (GI50) in test [8] amounted to 4.8 µM; in test [9], 6.2 µM. This molecule also came in with a 50% inhibitory concentration (IC50) in test [7] of 13 µM.

Consider `C[C@]12CC[C@@H]3c4cc(/C=C/CO)c(O)cc4CC[C@H]3[C@@H]1CC[C@@H]2O`, for which the 50% growth inhibitory concentration (GI50) was 6.2 µM in test [1]; 0.9 µM in [2]; 5.3 µM in test [3]; 0.25 µM in test [4]; 0.47 µM in [5]; 0.052 µM in test [6]. The GI50 in [8] came to 0.47 µM; in test [9], 5.5 µM. The molecule further displayed an IC50 in test [7] of 6.3 µM.

Consider `COc1cc(/C=C/c2cc3c(cc2O)CC[C@@H]2[C@@H]3CC[C@]3(C)[C@@H](O)CC[C@@H]23)cc(OC)c1OC`, for which the concentration for 50% growth inhibition (GI50) in test [1] came to 2.4 µM; in test [2] it was 2.8 µM; in test [3], 3.2 µM; in [4] it was 2 µM; in test [5], 3.2 µM; in test [6], 4.4 µM. Further, the results for the concentration for 50% growth inhibition (GI50) in [8] and in [9] were 2.7 µM and 3.6 µM, respectively. The same molecule yielded an IC50 in [7] greater than 40 µM.

As for `C[C@]12CC[C@@H]3c4cc(/C=N/CCO)c(O)cc4CC[C@H]3[C@@H]1CC[C@@H]2O`, the GI50 is 18 µM in test [1]; 20 µM in test [2]; 19 µM in test [3]; 13 µM in [4]; 11 µM in test [5]; 17 µM in [6]. Besides, the concentration for 50% growth inhibition (GI50) was 16 µM in test [8] and 23 µM in test [9]. The IC50 in test [7] was greater than 40 µM.

In the case of `COc1cc2c(cc1O)CC[C@@H]1[C@@H]2CC[C@]2(C)[C@@H](O)CC[C@@H]12` [2-METHOXYESTRADIOL], the concentration for 50% growth inhibition (GI50) in [1] came to 0.95 µM; in test [2] it was 1.8 µM; in [3] it was 0.21 µM; in [4], 0.32 µM; in test [5] it was 0.47 µM; in [6] it was 0.08 µM. Moreover, the concentration for 50% growth inhibition (GI50) in test [8] stood at 0.36 µM; in [9], 0.7 µM. In addition, the IC50 in test [7] was 4.7 µM.
